Six molecules from ChEMBL document CHEMBL4330096, “Discovery of potent and selective 5-azaindazole inhibitors of leucine-rich repeat kinase 2 (LRRK2) - Part 1” (Bioorg Med Chem Lett, 2019) can be followed below.

The structures appear in SMILES notation.

Data set [1] has as its target Leucine-rich repeat serine/threonine-protein kinase 2 (Homo sapiens, UniProt Q5S007, G2019S). Briefly: Inhibition of recombinant human GST-tagged LRRK2 G2019S mutant catalytic domain (970 to 2527 residues) expressed in baculovirus expression system by radiometric assay.
A short description of data set [2]: Stability in human liver microsomes assessed as compound turnover rate measured after 40 mins. The following applies: read-out: Drug metabolism. It counts as ADME, Microsome. An outline of the steps: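 In vitro incubation of compound with liver microsomes: human (HLM) for 40 min, mouse (MLM) for 30 min. Reported as % turnover of parent compound.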
For orientation: Microsomes from liver hold many membrane-bound enzymes, among them those of drug oxidation.

In data set [3] the target is T1, Serine/threonine-protein kinase BRSK2 (Homo sapiens) (UniProt Q8IWQ3).
T1 sequence (whole entry): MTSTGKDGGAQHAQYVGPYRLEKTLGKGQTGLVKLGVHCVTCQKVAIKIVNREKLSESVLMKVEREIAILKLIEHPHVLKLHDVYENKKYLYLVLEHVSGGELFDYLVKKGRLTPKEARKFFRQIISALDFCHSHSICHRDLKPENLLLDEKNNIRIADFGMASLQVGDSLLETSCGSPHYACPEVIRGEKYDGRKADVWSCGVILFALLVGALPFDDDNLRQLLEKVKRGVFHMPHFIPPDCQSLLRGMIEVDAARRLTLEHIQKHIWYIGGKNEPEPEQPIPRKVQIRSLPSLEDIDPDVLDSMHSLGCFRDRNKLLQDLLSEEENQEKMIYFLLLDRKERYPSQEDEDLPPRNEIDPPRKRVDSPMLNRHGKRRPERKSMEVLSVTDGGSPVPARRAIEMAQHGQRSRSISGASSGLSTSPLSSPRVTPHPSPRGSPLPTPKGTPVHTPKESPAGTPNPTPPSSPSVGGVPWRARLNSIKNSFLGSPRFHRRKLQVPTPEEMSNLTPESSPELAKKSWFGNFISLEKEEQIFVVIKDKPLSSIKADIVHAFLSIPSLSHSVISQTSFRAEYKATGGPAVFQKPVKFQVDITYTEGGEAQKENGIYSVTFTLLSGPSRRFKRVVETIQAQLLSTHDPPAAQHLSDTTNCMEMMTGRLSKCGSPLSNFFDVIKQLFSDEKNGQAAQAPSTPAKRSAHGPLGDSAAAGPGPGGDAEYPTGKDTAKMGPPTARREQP
The data set is described as follows: Inhibition of BRSK2 (unknown origin) at 10 uM relative to control. An outline of the steps:
(§1)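 Single-point screen of each compound against a panel of 59 protein kinases, at 1 or 10 μM. The panel data are also summarised as a rescaled geometric mean selectivity score.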

The target of data set [4] is Calcium/calmodulin-dependent protein kinase kinase 2 (Homo sapiens) (UniProt Q96RR4). The data set is described as follows: Inhibition of CAMKKb (unknown origin) at 10 uM relative to control. An outline of the steps: as §1
Chain of Calcium/calmodulin-dependent protein kinase kinase 2 (Homo sapiens) (Q96RR4 2-588 limits assumed): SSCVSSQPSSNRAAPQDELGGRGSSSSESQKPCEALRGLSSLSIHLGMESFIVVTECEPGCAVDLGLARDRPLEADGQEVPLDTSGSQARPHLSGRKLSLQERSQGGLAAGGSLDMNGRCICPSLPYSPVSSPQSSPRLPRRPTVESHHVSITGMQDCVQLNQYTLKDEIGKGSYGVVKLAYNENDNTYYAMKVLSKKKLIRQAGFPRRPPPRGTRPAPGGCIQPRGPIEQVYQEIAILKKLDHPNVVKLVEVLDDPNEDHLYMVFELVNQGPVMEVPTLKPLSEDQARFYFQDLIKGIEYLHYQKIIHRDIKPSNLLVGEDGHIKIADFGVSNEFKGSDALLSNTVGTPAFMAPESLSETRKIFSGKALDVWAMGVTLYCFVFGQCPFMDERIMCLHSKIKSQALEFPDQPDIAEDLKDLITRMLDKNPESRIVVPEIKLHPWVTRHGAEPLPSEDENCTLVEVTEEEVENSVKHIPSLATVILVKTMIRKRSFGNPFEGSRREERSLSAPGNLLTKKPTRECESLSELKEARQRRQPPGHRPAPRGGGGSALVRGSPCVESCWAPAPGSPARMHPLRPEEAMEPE
Data set [5] concerns the target CDK2/Cyclin A2 (Homo sapiens) (UniProt P24941+P20248). The data set is described as follows: Inhibition of CDK2/cyclinA (unknown origin) at 10 uM relative to control. Type of data set: protein-complex assay. A digest of the protocol: as §1
The target in data set [6] is Insulin receptor-related protein (Homo sapiens) (UniProt P14616). The data set is described as follows: Inhibition of IRR (unknown origin) at 10 uM relative to control. An outline of the steps:
as §1

The target of data set [7] is Mitogen-activated protein kinase 8 (Homo sapiens) (UniProt P45983). The data set is described as follows: Inhibition of JNK1 (unknown origin) at 10 uM relative to control. A digest of the protocol: as §1
Chain of Mitogen-activated protein kinase 8 (Homo sapiens) (P45983 whole entry): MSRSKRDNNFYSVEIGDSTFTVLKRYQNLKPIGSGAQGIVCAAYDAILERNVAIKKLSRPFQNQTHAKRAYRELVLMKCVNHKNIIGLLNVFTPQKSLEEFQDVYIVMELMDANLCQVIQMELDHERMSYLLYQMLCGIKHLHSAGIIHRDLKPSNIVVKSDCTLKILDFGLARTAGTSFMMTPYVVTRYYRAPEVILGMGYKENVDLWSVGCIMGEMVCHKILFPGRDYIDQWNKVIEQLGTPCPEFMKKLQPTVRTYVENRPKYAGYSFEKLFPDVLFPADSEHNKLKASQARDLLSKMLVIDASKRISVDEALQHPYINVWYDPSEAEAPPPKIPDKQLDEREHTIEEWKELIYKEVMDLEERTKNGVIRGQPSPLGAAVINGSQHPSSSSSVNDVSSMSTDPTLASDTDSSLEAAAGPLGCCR
Data set [8] concerns the target MAP/microtubule affinity-regulating kinase 3 (Homo sapiens) (UniProt P27448). The data set is described as follows: Inhibition of MARK3 (unknown origin) at 10 uM relative to control. An outline of the steps:
(§2)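 Single-concentration screen of each compound against a 59-protein-kinase panel, run at 10 µM or 1 µM. Activity relative to control is shown as a heat map across the panel.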

For data set [9], the target named is T2, Serine/threonine-protein kinase 3 (Homo sapiens) (UniProt Q13188).
T2 sequence (whole entry): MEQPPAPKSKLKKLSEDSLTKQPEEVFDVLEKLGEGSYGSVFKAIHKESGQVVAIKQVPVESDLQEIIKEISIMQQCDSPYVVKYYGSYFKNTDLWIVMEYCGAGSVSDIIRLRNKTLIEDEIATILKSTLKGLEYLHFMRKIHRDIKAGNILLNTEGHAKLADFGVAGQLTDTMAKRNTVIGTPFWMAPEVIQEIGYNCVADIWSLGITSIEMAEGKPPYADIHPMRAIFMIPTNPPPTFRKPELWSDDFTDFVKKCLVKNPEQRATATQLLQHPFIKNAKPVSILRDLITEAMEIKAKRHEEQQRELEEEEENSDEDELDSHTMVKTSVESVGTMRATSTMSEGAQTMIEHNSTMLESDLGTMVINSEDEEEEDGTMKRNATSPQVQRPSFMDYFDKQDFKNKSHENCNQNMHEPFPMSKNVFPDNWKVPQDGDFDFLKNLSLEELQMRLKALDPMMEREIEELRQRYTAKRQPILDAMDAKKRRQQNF
The data set is described as follows: Inhibition of MST2 (unknown origin) at 10 uM relative to control. A digest of the protocol: as §2

Data set [10] concerns the target T3, Serine/threonine-protein kinase Nek2 (Homo sapiens) (UniProt P51955).
T3 sequence (whole entry): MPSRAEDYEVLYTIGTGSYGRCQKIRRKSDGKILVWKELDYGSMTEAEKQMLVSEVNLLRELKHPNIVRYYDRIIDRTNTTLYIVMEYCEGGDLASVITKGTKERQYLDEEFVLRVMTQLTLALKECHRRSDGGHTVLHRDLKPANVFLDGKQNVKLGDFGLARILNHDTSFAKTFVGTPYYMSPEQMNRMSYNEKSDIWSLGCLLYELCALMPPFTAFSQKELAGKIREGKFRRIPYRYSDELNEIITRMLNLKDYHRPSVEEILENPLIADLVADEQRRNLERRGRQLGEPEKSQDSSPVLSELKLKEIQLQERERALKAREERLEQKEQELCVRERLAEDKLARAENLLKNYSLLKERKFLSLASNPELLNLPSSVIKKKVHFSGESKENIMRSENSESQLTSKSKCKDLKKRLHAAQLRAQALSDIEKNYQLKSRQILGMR
Briefly: Inhibition of NEK2a (unknown origin) at 10 uM relative to control. A digest of the protocol: as §2

Data set [11] addresses Ribosomal protein S6 kinase alpha-3 (Homo sapiens) (UniProt P51812). Briefly: Inhibition of RSK2 (unknown origin) at 10 uM relative to control. A digest of the protocol: (§3)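 Single-concentration screen across a panel of 59 protein kinases, with each compound tested at one fixed concentration. The read-out is residual kinase activity relative to control. Panel results are also condensed into a rescaled geometric mean (RGM) selectivity score.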

In data set [12] the target is Tyrosine-protein kinase SYK (Homo sapiens) (UniProt P43405). The data set is described as follows: Inhibition of SYK (unknown origin) at 10 uM relative to control. An outline of the steps:
as §3

The species named for data set [13] is Homo sapiens. Briefly: Inhibition of VEGFR (unknown origin) at 10 uM relative to control. An outline of the steps:
as §3

For orientation: IC50 means the midpoint of a concentration-inhibition curve. As a reminder, the inhibition is the drop in the measured response relative to a control, in per cent.

Chain of MAP/microtubule affinity-regulating kinase 3 (Homo sapiens) (P27448 whole entry, looked up): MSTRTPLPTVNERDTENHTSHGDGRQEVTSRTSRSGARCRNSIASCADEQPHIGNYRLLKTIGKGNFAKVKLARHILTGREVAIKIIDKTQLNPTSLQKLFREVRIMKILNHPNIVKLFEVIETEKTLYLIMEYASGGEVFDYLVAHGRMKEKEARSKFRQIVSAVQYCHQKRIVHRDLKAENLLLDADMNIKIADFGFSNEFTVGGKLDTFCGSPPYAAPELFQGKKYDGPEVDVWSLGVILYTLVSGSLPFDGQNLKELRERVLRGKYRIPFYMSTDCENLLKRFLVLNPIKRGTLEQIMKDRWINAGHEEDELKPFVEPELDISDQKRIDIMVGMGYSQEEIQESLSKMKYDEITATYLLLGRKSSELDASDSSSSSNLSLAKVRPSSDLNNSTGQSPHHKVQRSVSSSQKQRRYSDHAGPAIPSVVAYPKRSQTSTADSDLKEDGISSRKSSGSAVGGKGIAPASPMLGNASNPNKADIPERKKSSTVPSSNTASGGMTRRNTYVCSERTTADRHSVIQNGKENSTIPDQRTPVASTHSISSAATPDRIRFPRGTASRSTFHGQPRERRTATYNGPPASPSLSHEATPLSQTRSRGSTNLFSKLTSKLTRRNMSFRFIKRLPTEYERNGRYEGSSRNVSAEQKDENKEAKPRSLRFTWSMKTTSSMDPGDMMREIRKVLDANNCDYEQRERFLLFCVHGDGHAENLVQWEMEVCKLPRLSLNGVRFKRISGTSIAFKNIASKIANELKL
Chain of Ribosomal protein S6 kinase alpha-3 (Homo sapiens) (P51812 whole entry): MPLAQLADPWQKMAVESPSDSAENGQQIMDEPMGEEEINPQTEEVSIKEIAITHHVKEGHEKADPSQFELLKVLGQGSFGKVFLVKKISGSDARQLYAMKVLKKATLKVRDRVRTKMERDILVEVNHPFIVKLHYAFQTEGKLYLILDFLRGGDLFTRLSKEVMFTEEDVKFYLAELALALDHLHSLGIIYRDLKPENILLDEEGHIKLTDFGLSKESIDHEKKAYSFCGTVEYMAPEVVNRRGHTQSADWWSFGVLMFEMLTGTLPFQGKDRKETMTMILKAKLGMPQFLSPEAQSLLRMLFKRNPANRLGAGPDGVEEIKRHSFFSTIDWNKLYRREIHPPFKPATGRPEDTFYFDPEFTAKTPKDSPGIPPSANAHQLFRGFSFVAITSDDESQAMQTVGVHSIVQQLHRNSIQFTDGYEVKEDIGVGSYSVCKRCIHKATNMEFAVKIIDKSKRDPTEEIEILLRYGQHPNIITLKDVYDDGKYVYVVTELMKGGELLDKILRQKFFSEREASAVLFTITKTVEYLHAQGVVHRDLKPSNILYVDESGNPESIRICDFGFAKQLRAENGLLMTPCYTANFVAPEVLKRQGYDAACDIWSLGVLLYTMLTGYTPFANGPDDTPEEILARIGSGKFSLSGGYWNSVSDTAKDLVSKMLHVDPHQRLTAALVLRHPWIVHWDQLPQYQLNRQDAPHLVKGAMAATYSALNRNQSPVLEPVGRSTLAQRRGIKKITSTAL
Chain of Leucine-rich repeat serine/threonine-protein kinase 2 (Q5S007 whole entry G2019S, the tested form may be a part): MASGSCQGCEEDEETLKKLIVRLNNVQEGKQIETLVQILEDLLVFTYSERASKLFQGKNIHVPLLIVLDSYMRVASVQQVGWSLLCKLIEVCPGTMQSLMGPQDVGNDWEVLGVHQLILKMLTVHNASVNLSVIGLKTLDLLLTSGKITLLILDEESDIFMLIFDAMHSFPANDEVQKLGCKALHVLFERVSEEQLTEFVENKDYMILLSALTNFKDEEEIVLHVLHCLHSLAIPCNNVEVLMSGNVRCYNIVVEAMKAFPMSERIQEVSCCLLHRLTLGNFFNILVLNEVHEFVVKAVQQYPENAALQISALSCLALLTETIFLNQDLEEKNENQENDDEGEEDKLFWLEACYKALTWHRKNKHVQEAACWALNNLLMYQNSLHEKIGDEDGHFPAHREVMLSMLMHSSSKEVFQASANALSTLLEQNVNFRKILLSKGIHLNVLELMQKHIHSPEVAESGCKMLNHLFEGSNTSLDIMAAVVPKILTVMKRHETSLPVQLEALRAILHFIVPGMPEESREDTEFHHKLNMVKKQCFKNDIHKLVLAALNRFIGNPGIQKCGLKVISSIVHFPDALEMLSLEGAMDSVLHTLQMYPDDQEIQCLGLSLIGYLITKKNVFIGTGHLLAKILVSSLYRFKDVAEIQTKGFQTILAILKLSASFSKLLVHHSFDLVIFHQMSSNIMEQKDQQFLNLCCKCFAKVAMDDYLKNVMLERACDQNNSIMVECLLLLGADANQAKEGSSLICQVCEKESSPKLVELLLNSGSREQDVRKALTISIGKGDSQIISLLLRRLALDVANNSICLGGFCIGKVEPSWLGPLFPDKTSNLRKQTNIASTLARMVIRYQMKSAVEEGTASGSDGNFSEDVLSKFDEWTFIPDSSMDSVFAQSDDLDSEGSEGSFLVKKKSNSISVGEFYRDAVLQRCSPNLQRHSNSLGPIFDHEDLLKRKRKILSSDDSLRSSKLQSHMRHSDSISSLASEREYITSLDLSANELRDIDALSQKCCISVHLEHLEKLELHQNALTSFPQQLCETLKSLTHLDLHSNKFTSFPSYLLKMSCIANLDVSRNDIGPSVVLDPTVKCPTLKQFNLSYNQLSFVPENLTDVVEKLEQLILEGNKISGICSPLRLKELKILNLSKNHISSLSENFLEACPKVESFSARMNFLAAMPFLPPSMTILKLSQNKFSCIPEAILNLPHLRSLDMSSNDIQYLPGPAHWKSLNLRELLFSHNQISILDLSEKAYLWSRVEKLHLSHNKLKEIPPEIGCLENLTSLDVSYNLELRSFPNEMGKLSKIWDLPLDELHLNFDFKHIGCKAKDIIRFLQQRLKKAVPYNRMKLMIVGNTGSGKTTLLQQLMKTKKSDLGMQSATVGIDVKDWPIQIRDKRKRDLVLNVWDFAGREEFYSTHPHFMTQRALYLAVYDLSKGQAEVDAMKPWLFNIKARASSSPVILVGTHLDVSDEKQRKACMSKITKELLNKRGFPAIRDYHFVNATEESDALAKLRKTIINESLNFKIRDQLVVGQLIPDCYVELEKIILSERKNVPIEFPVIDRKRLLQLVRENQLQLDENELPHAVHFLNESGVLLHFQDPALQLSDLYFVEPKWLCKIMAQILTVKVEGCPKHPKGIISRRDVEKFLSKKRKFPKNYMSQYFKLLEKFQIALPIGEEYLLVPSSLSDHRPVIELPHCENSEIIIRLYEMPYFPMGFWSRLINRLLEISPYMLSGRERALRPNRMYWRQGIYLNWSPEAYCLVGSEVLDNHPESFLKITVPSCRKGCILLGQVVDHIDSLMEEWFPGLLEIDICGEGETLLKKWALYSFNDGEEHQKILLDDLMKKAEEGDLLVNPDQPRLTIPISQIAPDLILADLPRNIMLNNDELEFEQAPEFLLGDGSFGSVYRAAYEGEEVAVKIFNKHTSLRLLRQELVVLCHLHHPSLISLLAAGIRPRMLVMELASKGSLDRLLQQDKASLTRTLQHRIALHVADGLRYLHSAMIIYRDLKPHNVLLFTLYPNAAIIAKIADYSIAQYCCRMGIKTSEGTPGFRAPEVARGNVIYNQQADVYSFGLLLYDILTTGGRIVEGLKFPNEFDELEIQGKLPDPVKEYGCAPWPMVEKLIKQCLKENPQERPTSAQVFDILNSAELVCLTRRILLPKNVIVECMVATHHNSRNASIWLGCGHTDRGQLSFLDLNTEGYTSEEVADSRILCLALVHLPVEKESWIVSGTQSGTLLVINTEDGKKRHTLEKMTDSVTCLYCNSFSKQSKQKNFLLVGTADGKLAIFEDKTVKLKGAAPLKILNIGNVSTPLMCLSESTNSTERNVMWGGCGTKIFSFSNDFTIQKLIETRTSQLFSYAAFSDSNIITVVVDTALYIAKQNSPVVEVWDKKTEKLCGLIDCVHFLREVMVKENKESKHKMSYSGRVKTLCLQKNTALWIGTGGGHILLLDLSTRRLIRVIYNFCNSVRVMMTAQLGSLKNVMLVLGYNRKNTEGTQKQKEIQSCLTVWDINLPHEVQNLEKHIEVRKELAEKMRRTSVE

As for `CC(C)n1cc(-c2n[nH]c3ccnc(OC4CCOCC4)c23)cn1`, the IC50 in data set [1] is 11 nM. Besides, in data set [2], the metabolised at 40 min stood at 21%.

Consider `Cc1n[nH]c2ccnc(NC3CCCCC3)c12`, for which, in data set [1], the IC50 amounted to 390 nM. In addition, the metabolised at 40 min in data set [2] is 7%. The inhibition was determined as 46% in [3]; 46% in data set [4]; 86% in data set [5]; 70% in data set [6]; 32% in data set [7]; 34% in [8]. In addition, the inhibition in [9] is 80%; in [10] it was 0%; in data set [11], 51%; in data set [12] it was 17%; in data set [13] it was 43%.

On to `Cc1n[nH]c2ccnc(OC3CCCCC3)c12`, for which the IC50 in data set [1] is 67 nM. The metabolised at 40 min in data set [2] worked out at 25%. The inhibition in [3] amounted to 67%; in data set [4], 72%; in [5], 86%; in data set [6], 66%; in [7], 86%; in data set [8] it was 46%. Also, the inhibition in data set [9] worked out at 79%; in [10] it was 0%; in data set [11] it was 73%; in [12], 16%; in [13], 76%.

Turning to `Cc1n[nH]c2ccnc(Nc3ccccc3F)c12`, the IC50 in data set [1] was found to be 150 nM. The inhibition in [3] amounted to 68%; in data set [4], 36%; in data set [5] it was 79%; in data set [6], 77%; in data set [7] it was 55%; in [8], 46%. Moreover, the inhibition in [9] turned out to be 66%; in data set [10] it was 2%; in data set [11], 38%; in data set [12], 0%; in [13], 67%.

`c1cc(-c2n[nH]c3ccnc(OC4CCOCC4)c23)cc(N2CCOCC2)n1`: the IC50 in data set [1] was 12 nM. Also, the metabolised at 40 min in data set [2] is 43%.

Regarding `Cc1n[nH]c2ccnc(Nc3ccc4ncsc4c3)c12`, the IC50 in [1] is 130 to 380 nM. For the same molecule, the inhibition in [3] is 35%; in data set [5], 78%; in [7], 56%; in data set [8], 36%; in [9], 72%; in data set [11] it was 73%. For the same molecule, the inhibition in data set [12] is 0%.
